Data as given in ChEMBL document CHEMBL1123886 (J Med Chem, 1987).
Activity calls are given as the source filed them. The calls are words filed in the database; no cut-off is given here.

Columns and labels:
[1] = test system: Lewis lung carcinoma cell line; assay: (§1) Optimal dose required to inhibit the LL (Lewis lung carcinoma model) cells in vivo administered intraperitoneally; NA= not active; format: functional, Mus musculus
Method in brief: (§2)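 Mice were inoculated iv with 10^6 Lewis lung carcinoma cells. OD is the optimal dose in mg/kg per day. Lifespan increase above 40% is significant, and long-term survival was scored at 60 days.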

P388/ADR [2] = assay: Optimal dose required to inhibit the P388/ADR cells in vivo after intraperitoneal administration.; format: functional, Mus musculus; design: unit: mg/kg/day
P388 [3] = assay: Optimal dose required to inhibit the P388 intraperitoneal administration.; format: functional, Mus musculus; design: unit: mg/kg/day
HCT-8 = assay: Ability to inhibit the growth of human colon tumor HCT-8 cells in vitro.; format: functional, cell-based
Method in brief: (§3)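 Cultured leukemia L1210 or human colon tumor HCT-8 cells were exposed to drug for 40 h.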

[4] = Lipophilicity (Rm).; format: physicochemical
P388 [5] = assay: Percent increase in life span of the drug-treated tumor-bearing animals vs nontreated tumor-bearing controls with P388 leukemia cells.; format: functional, Mus musculus
Method in brief: (§4)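 Groups of 6. Optimal dose is in mg/kg per day. ILSmax is the % lifespan increase over untreated tumor-bearing controls at the optimal dose; above 20% counted significant. Cures are 50-day survivors.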

poly[d(A-T)] = assay: Binding constant for poly[d(A-T)] by ethidium bromide displacement
L1210 = assay: Ability to inhibit the growth of leukemia L1210 cells in vitro.; format: functional, cell-based; settings: Mus musculus; method in brief: as §3
Mus musculus = species: Mus musculus; assay: Percent increase in life span of the drug treated tumor bearing animals vs nontreated tumor bearing controls was determined against P388/ADR cells;NA= not active; format: functional, organism-based
Method in brief: (§5)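 Mice were inoculated ip with 10^6 P388 or ADR/P388 cells. OD is the optimal dose in mg/kg per day. ILSmax is the % lifespan increase over untreated tumor-bearing controls at the OD; above 20% is significant. Long-term survival was scored at 50 days.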

[6] = test system: Lewis lung carcinoma cell line; assay: Percent increase in life span of the drug treated tumor bearing animals vs nontreated tumor bearing controls was determined against LL (Lewis lung carcinoma model) cells;NA= not active; format: functional, Mus musculus
Method in brief: (§6)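 Groups of 6. Optimal dose is in mg/kg per day. ILSmax is the % lifespan increase over untreated tumor-bearing controls at the optimal dose; above 40% counted significant. Cures are 60-day survivors.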

[7] = test system: Lewis lung carcinoma cell line; assay: Optimal dose required to inhibit the LL Lewis lung carcinoma model cells in vivo administered intraperitoneally; format: functional, Mus musculus; method in brief: as §2
[8] = test system: Lewis lung carcinoma cell line; assay: as §1; format: functional; method in brief: as §6
[9] = test system: Lewis lung carcinoma cell line; assay: Optimal dose to inhibit the LL (Lewis lung carcinoma model) cells in vivo after intraperitoneal administration.; format: functional, Mus musculus; design: unit: mg/kg/day; method in brief: as §2
[10] = test system: Lewis lung carcinoma cell line; assay: Percent increase in life span, of the drug-treated tumor-bearing animals vs nontreated tumor-bearing controls with LL (Lewis lung carcinoma model) cells.; format: functional, Mus musculus; method in brief: as §6
[11] = The compound was evaluated for its acid dissociation constant; format: ADME
P388 [12] = assay: Percent increase in life span of the drug treated tumor bearing animals vs nontreated tumor bearing controls was determined against P388 leukemia cells; NA = not active; format: functional; settings: Mus musculus; method in brief: as §5
P388 [13] = assay: Optimal dose required to inhibit the P388 intraperitoneally; format: functional, Mus musculus; method in brief: as §4
Nucleic Acid = assay: Binding constant (1/M) to poly[d(A-T)] by ethidium bromide displacement; format: nucleic-acid assay
P388/ADR [14] = assay: Percent increase in life span, of the drug-treated tumor-bearing animals vs nontreated tumor-bearing controls with P388/ADR cells.; format: functional, Mus musculus; method in brief: as §4

CNc1cc(NC(=O)OC)ccc1Nc1c2ccccc2nc2cc(C)ccc12
OD [1]: 8.9 | OD (P388/ADR [2]): 13.3 | OD (P388 [3]): 8.9 | IC50 (HCT-8): 270 nM | Rm [4]: 0.78 | ILS max (P388 [5]): 105 | Log K (poly[d(A-T)]): 6.72 | IC50 (L1210): 152 nM | ILS max (Mus musculus): inactive | ILS max [6]: 58

CNc1cc(NC(=O)OC)ccc1Nc1c2ccccc2nc2ccc(C)cc12
OD [7]: 13.3 | OD (P388/ADR [2]): 45 | ILS max ([8]; Mus musculus): inactive | OD (P388 [3]): 45 | IC50 (HCT-8): 850 nM | Rm [4]: 0.7 | ILS max (P388 [5]): 69 | Log K (poly[d(A-T)]): 5.62 | IC50 (L1210): 436 nM | ILS max (Mus musculus): inactive

CNc1cc(NC(=O)OC)ccc1Nc1c2ccc(F)cc2nc2c(OC)cccc12
OD (P388/ADR [2]): 45 | OD [9]: 45 | OD (P388 [3]): 100 | IC50 (HCT-8): 1600 nM | Rm [4]: 0.45 | ILS max (P388 [5]): 125 | ILS max [10]: 52 | Log K (poly[d(A-T)]): 6.27 | IC50 (L1210): 940 nM | ILS max (Mus musculus): inactive

CNc1cc(NC(C)=O)ccc1Nc1c2ccccc2nc2ccccc12
OD (P388/ADR [2]): 65 | OD (P388 [3]): 65 | pKa [11]: 7.8 | Rm [4]: 0.3 | ILS max (P388 [5]): 96 | Log K (poly[d(A-T)]): 6.79 | ILS max (Mus musculus): inactive

COC(=O)Nc1ccc(Nc2c3ccccc3nc3ccccc23)c(N(C)C)c1
OD (P388/ADR [2]): 30 | OD (P388 [3]): 45 | pKa [11]: 7.85 | Rm [4]: 0.56 | ILS max (P388 [5]): 20 | Log K (poly[d(A-T)]): 5.88 | ILS max (Mus musculus): inactive

CC(=O)Nc1ccc(Nc2c3ccccc3nc3ccccc23)c(N(C)C)c1
OD (P388/ADR [2]): 100 | ILS max (P388 [12]): inactive | OD (P388 [3]): 65 | pKa [11]: 7.59 | Rm [4]: 0.57 | Log K (poly[d(A-T)]): 5.58 | ILS max (Mus musculus): inactive

CNc1cc(NP(=O)(OC)OC)ccc1Nc1c2ccccc2nc2ccccc12
pKa [11]: 8.09 | OD (P388 [13]): 13.3 | Rm [4]: 0.32 | Log K (Nucleic Acid): 6.82

COc1cc(NC(C)=O)ccc1Nc1c2ccccc2nc2ccccc12
OD (P388/ADR [2]): 8.9 | OD (P388 [3]): 13.3 | pKa [11]: 7.79 | Rm [4]: 0.3 | ILS max (P388 [5]): 50 | Log K (poly[d(A-T)]): 6.1 | ILS max (Mus musculus): inactive

CNc1cc(NC(=O)OC)ccc1Nc1c2ccccc2nc2cc(I)ccc12
OD (P388/ADR [2]): 100 | OD [9]: 65 | OD (P388 [3]): 45 | IC50 (HCT-8): 350 nM | Rm [4]: 0.65 | ILS max (P388 [5]): 92 | ILS max [10]: 68 | Log K (poly[d(A-T)]): 6.12 | IC50 (L1210): 110 nM | ILS max (Mus musculus): inactive

COC(=O)Nc1ccc(Nc2c3ccccc3nc3ccccc23)c(OC)c1
OD (P388/ADR [2]): 45 | OD (P388 [3]): 30 | pKa [11]: 7.93 | Rm [4]: 0.5 | ILS max (P388 [5]): 86 | Log K (poly[d(A-T)]): 6.24 | ILS max (P388/ADR [14]): 33

COP(=O)(Nc1ccc(Nc2c3ccccc3nc3ccccc23)c(N(C)C)c1)OC
OD (P388/ADR [2]): 100 | OD (P388 [3]): 100 | pKa [11]: 8.17 | Rm [4]: 0.44 | ILS max (P388 [5]): 97 | Log K (poly[d(A-T)]): 6.43 | ILS max (Mus musculus): inactive

COc1cc(NP(=O)(OC)OC)ccc1Nc1c2ccccc2nc2ccccc12
OD (P388/ADR [2]): 8.9 | OD (P388 [3]): 8.9 | pKa [11]: 8.21 | Rm [4]: 0.37 | ILS max (P388 [5]): 67 | Log K (poly[d(A-T)]): 6.18 | ILS max (Mus musculus): inactive

CNc1cc(NC(=O)OC)ccc1Nc1c2ccccc2nc2ccccc12
OD [7]: 30 | OD (P388/ADR [2]): 45 | ILS max [8]: 112 | OD (P388 [3]): 30 | pKa [11]: 7.95 | IC50 (HCT-8): 290 nM | Rm [4]: 0.51 | ILS max (P388 [5]): 132 | Log K (poly[d(A-T)]): 6.35 | IC50 (L1210): 284 nM | ILS max (P388/ADR [14]): 50

CNc1cc(NC(=O)OC)ccc1Nc1c2ccccc2nc2cc([N+](=O)[O-])ccc12
OD (P388/ADR [2]): 20 | OD [9]: 65 | OD (P388 [3]): 30 | Rm [4]: 0.4 | ILS max (P388 [5]): 48 | ILS max [10]: 49 | Log K (poly[d(A-T)]): 6.58 | IC50 (L1210): 5060 nM | ILS max (Mus musculus): inactive

CNc1cc(NC(=O)OC)ccc1Nc1c2ccc(Cl)cc2nc2c(C)cccc12
OD (P388/ADR [2]): 45 | OD [9]: 45 | OD (P388 [3]): 45 | IC50 (HCT-8): 330 nM | Rm [4]: 0.67 | ILS max (P388 [5]): 173 | ILS max [10]: 143 | Log K (poly[d(A-T)]): 7.52 | IC50 (L1210): 185 nM | ILS max (P388/ADR [14]): 79

COc1cc(NS(C)(=O)=O)ccc1Nc1c2ccccc2nc2ccccc12 [AMSACRINE]
Rm [4]: 0.18 | ILS max (Mus musculus): inactive

CNc1cc(NC(=O)OC)ccc1Nc1c2ccccc2nc2c(Cl)cccc12
OD (P388/ADR [2]): 45 | OD [9]: 65 | OD (P388 [3]): 30 | IC50 (HCT-8): 4500 nM | Rm [4]: 0.42 | ILS max (P388 [5]): 30 | Log K (poly[d(A-T)]): 6.3 | IC50 (L1210): 906 nM | ILS max (P388/ADR [14]): 22 | ILS max ([6]; Mus musculus): inactive

CNc1cc(NC(=O)OC)ccc1Nc1c2ccccc2nc2cc(F)ccc12
OD (P388/ADR [2]): 100 | OD [9]: 100 | OD (P388 [3]): 65 | IC50 (HCT-8): 420 nM | Rm [4]: 0.63 | ILS max (P388 [5]): 110 | ILS max [10]: 83 | Log K (poly[d(A-T)]): 5.77 | IC50 (L1210): 200 nM | ILS max (P388/ADR [14]): 21

CNc1cc(NS(C)(=O)=O)ccc1Nc1c2ccccc2nc2ccccc12
OD (P388/ADR [2]): 13.3 | Rm [4]: 0.17 | ILS max (Mus musculus): inactive

CNc1cc(NC(=O)OC)ccc1Nc1c2ccccc2nc2c(OC)cccc12
OD (P388/ADR [2]): 30 | OD [9]: 30 | OD (P388 [3]): 30 | IC50 (HCT-8): 630 nM | Rm [4]: 0.41 | ILS max (P388 [5]): 98 | ILS max [10]: 167 | Log K (poly[d(A-T)]): 6.57 | IC50 (L1210): 540 nM | ILS max (P388/ADR [14]): 35
